Measured values: ChEMBL document CHEMBL4251558, “Synthesis and preliminary antiproliferative activity of new pteridin-7(8H)-one derivatives” (Eur J Med Chem, 2018)

Columns and labels:
Format in all cases: functional, cell-based
NCI-H1650 = assay: Antiproliferative activity against human NCI-H1650 cells assessed as decrease in cell viability after 48 hrs by MTT assay; conditions: NCI-H1650, 48 h
Summary of the method: (§1)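 Cells in exponential growth seeded at 3000 per well and allowed 24 h. Medium then replaced with fresh medium holding a range of compound concentrations, followed by 48 h incubation. Viability read by MTT at 570 nm. IC50 is the concentration giving 50% inhibition of proliferation, reported as mean ± SD of three independent experiments.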

MKN-45 = assay: Antiproliferative activity against human MKN45 cells assessed as decrease in cell viability after 48 hrs by MTT assay; conditions: MKN-45, 48 h; summary of the method: as §1
ECa-109 cell line = assay: Antiproliferative activity against human EC109 cells assessed as decrease in cell viability after 48 hrs by MTT assay; conditions: ECa-109, 48 h; summary of the method: as §1
MGC-803 = assay: Antiproliferative activity against human MGC803 cells assessed as decrease in cell viability after 48 hrs by MTT assay; conditions: MGC-803, 48 h; summary of the method: as §1

Structure (SMILES) | IC50 (NCI-H1650) [µM] | IC50 (MKN-45) [µM] | IC50 (ECa-109 cell line) [µM] | IC50 (MGC-803) [µM]
Cc1nc(N2CCN(C)CC2)c2ncc(=O)n(Cc3ccccc3)c2n1 | > 64 | > 64 | 39 | > 64
CCCSc1nc(N2CCN(C)CC2)c2ncc(=O)n(CCCc3ccccc3)c2n1 | > 64 | 9.97 | 18.3 | 13.8
CCCSc1nc(NCC2CCCCC2)c2ncc(=O)n(Cc3ccccc3)c2n1 | > 64 | 21 | 36 | 30.4
CCCNc1nc(SCCC)nc2c1ncc(=O)n2Cc1ccccc1 | > 64 | 39.2 | > 64 | > 64
CCCSc1nc(NC2CC2)c2ncc(=O)n(Cc3ccccc3)c2n1 | > 64 | 23.3 | 29.7 | 43.7
CCCSc1nc(N2CCSCC2)c2ncc(=O)n(Cc3ccccc3)c2n1 | 54.8 | > 64 | > 64 | 34.7
CCCSc1nc(Nc2cc(OC)c(OC)c(OC)c2)c2ncc(=O)n(Cc3ccccc3)c2n1 | 36.9 | 14.2 | 38.7 | 15
CCCSc1nc(N2CCN(C)CC2)c2ncc(=O)n(CC(C)C)c2n1 | 45.4 | 16.8 | 37.5 | 17.2
CCCSc1nc(Nc2ccccc2)c2ncc(=O)n(Cc3ccccc3)c2n1 | > 64 | 38.6 | 19 | 36.6
